Measured values published in ChEMBL document CHEMBL4266025, “Stereoselective Synthesis of the Isomers of Notoincisol A: Assigment of the Absolute Configuration of this Natural Product and Biological Evaluation” (J Nat Prod, 2018).
Active and inactive are the calls of the source. No cut-off for these calls is given here.

Columns and labels:
[1] = target: T1, Peroxisome proliferator-activated receptor gamma (Homo sapiens) (UniProt P37231); assay: Transactivation of human full length PPARgamma expressed in HEK293 cells up to 3 uM after 18 hrs by luciferase reporter gene based luminescence assay; type: cell-based
T1 sequence (whole entry): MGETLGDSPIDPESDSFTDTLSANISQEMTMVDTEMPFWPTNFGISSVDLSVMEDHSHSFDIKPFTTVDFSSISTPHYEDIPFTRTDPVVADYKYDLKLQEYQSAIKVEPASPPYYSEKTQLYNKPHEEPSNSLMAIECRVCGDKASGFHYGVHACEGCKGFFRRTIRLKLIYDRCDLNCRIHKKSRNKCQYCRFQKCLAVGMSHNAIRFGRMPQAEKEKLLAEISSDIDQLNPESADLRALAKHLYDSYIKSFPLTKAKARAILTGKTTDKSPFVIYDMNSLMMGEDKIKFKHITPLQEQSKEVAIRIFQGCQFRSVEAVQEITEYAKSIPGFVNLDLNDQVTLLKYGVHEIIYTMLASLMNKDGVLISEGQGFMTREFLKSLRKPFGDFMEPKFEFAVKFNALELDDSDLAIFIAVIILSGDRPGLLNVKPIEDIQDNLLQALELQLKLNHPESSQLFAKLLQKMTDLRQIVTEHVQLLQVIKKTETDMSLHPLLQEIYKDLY
How it was run: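 HEK293 cells transfected for 6 h with full-length human PPARγ, a PPRE-firefly luciferase reporter and pEGFP-N1 (internal control). Cells reseeded in serum-free DMEM, dosed at 0.1–30 μM in DMSO and incubated 18 h. Luciferase/EGFP ratio expressed as fold induction over 0.1% DMSO; pioglitazone 5 μM as positive control. EC50 from a variable-slope sigmoidal fit.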

HEK293 = assay: Cytotoxicity against HEK293 cells assessed as decrease in cell viability at 10 uM after 24 hrs by resazurin based assay; details: human, hek293, 24 h
How it was run: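 HEK293 cells seeded at 4 × 10^4 cells/well, grown overnight, then exposed to compound at 0.3, 1, 3, 10 and 30 μM for 24 h. Resazurin (10 μg/mL in PBS) added for 4 h at 37 °C. Resorufin fluorescence read at 535 nm excitation/590 nm emission as the viability measure.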

Oocyte = assay: Induction of current amplitude in Xenopus laevis oocytes after […] by electrophysiological method; type: functional, cell-based
[2] = target: GABA-A receptor alpha-1/beta-3 (Homo sapiens) (UniProt P14867+P28472); assay: Positive allosteric modulation of GABAA receptor alpha1beta3 (unknown origin) expressed in Xenopus laevis oocytes assessed as GABA-stimulated current amplitude at 1 to 10 uM up to 120 secs by electrophysiological method; type: cell-based
How it was run: (§1)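 Two-electrode voltage clamp on Xenopus oocytes injected with subunit mRNA mixtures (α1β3 or α1β2γ2). Compounds at 1 and 10 μM, diluted into measurement buffer, co-applied with GABA at EC3-5, EC20, EC50 and EC80. Result taken as enhancement of the GABA-elicited current.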

[3] = target: GABA-A receptor; alpha-1/beta-2/gamma-2 (Homo sapiens) (UniProt P14867+P47870+P18507); assay: Positive allosteric modulation of GABAA receptor alpha1beta2gamma2 (unknown origin) expressed in Xenopus laevis oocytes assessed as GABA-stimulated current amplitude at 1 to 10 uM incubated for 120 secs by electrophysiological method relative to control; type: cell-based; how it was run: as §1

Compound	Activity [1]	Activity (HEK293)	Activity (Oocyte)	Activity [2]	fold change (FC) [3]
CCC[C@@H](O)CC/C=C/C=C/C#CC#CCCCO [DIHYDROOENANTHOTOXIN]	inactive	Toxic			
C=C[C@H](O)C#CC#C[C@@H](/C=C\CCCCCCC)OC(=O)/C=C/c1ccc(O)c(OC)c1	inactive		Active	Active	4
C=CC(O)C#CC#CC(/C=C\CCCCCCC)OC(=O)/C=C/c1ccc(O)c(OC)c1 (stereo not drawn)	inactive	Toxic			
CCC[C@@H](O)/C=C/C=C/C=C/C#CC#CCCCO [CICUTOXIN]	inactive	Toxic			
C=C[C@H](O)C#CC#C[C@H](/C=C\CCCCCCC)OC(=O)/C=C/c1ccc(O)c(OC)c1	inactive		Active	Active	4
C=C[C@@H](O)C#CC#C[C@H](/C=C\CCCCCCC)OC(=O)/C=C/c1ccc(O)c(OC)c1			Active	Active	4
C=C[C@H](O)C#CC#C[C@@H](O)/C=C\CCCCCCC	inactive	Toxic			
C=C[C@@H](O)C#CC#C[C@@H](/C=C\CCCCCCC)OC(=O)/C=C/c1ccc(O)c(OC)c1	inactive		Active	Active	4
